In general, inhibition refers to how much of the control response was suppressed. As usually defined, the Kd is a measure of binding affinity in units of concentration. A higher Kd goes with weaker binding. As usually defined, the IC50 is the point on the concentration scale where inhibition reaches its midpoint. Read a low IC50 as greater potency in that assay.

Structures are written as SMILES. Active and inactive are the calls of the source. No cut-off for these calls is given here. A value given as a limit tells only on which side of the number the result lay.

The test system of data set [1] is A549. Kind of data set: Cytotoxicity against human A549 cells assessed as reduction in cell viability at 10 to 25 uM after 8 hrs by Alamar blue assay. Particulars: a549, 8 h. Type of data set: cell-based. The method, boiled down: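 Viability of A549-NF-κB-luc cells was measured by Alamar Blue colorimetric staining, run in parallel with the luciferase reporter. Cells were dosed with serial compound dilutions at 0.5% final DMSO, TNF-α (15 ng/mL) was added 30 min after dosing, and the read was at 8 h.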

In data set [2] the target is T1, Bromodomain-containing protein 4 (Homo sapiens, UniProt O60885). Description: Inhibition of BRD4 bromodomain 1 in human A549 cells assessed as reduction in TNFalpha-induced NFkappaB transcription at 1 to 25 uM after 8 hrs by bright-glo luciferase reporter gene assay relative to control. Type of data set: cell-based. The method, boiled down:
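A549-NF-κB-luc cells (DMEM, 10% FBS, hygromycin) were dosed with serial compound dilutions at 0.5% final DMSO. TNF-α (15 ng/mL final) was added 30 min after dosing. Bright-Glo luciferase luminescence was read 8 h later. Activity is expressed as percent NF-κB activity, as means ± SEM of three biological experiments, each with three technical replicates.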
For orientation: Reporter assays use an easily measured gene product as a stand-in for the process of interest.

Data set [3] deals with T2, Bromodomain-containing protein 3 (Homo sapiens, UniProt Q15059). Kind of data set: Inhibition of human 6x-His-tagged BRD3 bromodomain 2 expressed in Escherichia coli.
T2 sequence (Q15059 whole entry): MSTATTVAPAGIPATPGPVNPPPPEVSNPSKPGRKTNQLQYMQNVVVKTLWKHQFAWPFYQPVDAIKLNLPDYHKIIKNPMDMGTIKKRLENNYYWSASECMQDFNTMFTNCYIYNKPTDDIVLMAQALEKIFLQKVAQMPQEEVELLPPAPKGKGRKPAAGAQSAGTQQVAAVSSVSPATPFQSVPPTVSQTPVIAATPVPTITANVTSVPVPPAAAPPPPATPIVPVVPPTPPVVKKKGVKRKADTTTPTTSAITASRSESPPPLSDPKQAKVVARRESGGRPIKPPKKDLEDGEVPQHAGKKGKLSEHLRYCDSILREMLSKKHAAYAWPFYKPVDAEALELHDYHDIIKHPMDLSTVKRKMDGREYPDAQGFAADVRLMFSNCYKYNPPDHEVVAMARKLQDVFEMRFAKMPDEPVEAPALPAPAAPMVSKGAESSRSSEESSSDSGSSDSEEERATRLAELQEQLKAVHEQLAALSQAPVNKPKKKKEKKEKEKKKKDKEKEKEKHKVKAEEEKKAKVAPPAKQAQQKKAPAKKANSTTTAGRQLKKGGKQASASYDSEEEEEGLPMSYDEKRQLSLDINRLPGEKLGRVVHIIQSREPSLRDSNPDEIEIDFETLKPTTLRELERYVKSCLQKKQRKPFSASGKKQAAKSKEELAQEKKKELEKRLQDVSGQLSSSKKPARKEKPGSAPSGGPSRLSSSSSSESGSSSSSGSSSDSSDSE
Data set [4] concerns the target T3, Bromodomain-containing protein 2 (Homo sapiens, UniProt P25440). Description: Inhibition of human 6x-His-tagged BRD2 bromodomain 2 expressed in Escherichia coli.
Data set [5] deals with T4, Bromodomain testis-specific protein (Homo sapiens, UniProt Q58F21).
Data set [6] concerns the target T4, Bromodomain testis-specific protein. This is another data set of the same source.
In data set [7] the target is T1, Bromodomain-containing protein 4. Description: Inhibition of BRD4 C-terminal bromodomain 2 (unknown origin) expressed in Escherichia coli Bl21(DE3) by alpha-screen assay. In general terms: Alpha assays give light when donor and acceptor beads are brought close together.
For data set [8] the target is unchanged. Kind of data set: Inhibition of BRD4 N-terminal bromodomain 1 (unknown origin) expressed in Escherichia coli Bl21(DE3) by alpha-screen assay.
The target in data set [9] is T2, Bromodomain-containing protein 3. Description: Inhibition of BRD3 N-terminal bromodomain 1 (unknown origin) expressed in Escherichia coli Bl21(DE3) by alpha-screen assay.
For data set [10] the target is unchanged. Kind of data set: Inhibition of BRD3 C-terminal bromodomain 2 (unknown origin) expressed in Escherichia coli Bl21(DE3) by alpha-screen assay.
In data set [11] the target is T3, Bromodomain-containing protein 2. Kind of data set: Inhibition of BRD2 N-terminal bromodomain 1 (unknown origin) expressed in Escherichia coli Bl21(DE3) by alpha-screen assay.
For data set [12] the target is unchanged. Description: Inhibition of BRD2 C-terminal bromodomain 2 (unknown origin) expressed in Escherichia coli Bl21(DE3) by alpha-screen assay.
In data set [13] the target is T4, Bromodomain testis-specific protein. Description: Inhibition of BRDT N-terminal bromodomain 1 (unknown origin) expressed in Escherichia coli Bl21(DE3) by alpha-screen assay.
Data set [14] deals with T1, Bromodomain-containing protein 4. Kind of data set: Displacement of BI-BODIPY from BRD4 C-terminal bromodomain 2 (unknown origin) expressed in Escherichia coli Bl21(DE3) by fluorescence polarization assay. An outline of the steps:
(§1)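 Fluorescence anisotropy in 50 mM HEPES, 100 mM NaCl, 4 mM CHAPS pH 7.4, with 15 nM BI-BODIPY tracer and bromodomain set at 80% tracer bound. […] Percent bound was determined where displacement was incomplete.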
A general note: In fluorescence polarisation assays a small probe gives low polarisation when free and higher when bound to something large.

Data set [15] shares this target. Particulars: A549, 10 uM.
The target is the same in data set [16]. The following applies: A549, 1 uM.
Data set [17] has as its target T4, Bromodomain testis-specific protein. Kind of data set: Displacement of BI-BODIPY from BRDT C-terminal bromodomain 2 (unknown origin) expressed in Escherichia coli Bl21(DE3) by fluorescence polarization assay. An outline of the steps:
as §1

For data set [18], the target named is Mitogen-activated protein kinase 14 (Homo sapiens) (UniProt Q16539). Description: Inhibition of p38alpha in human MM1S cells assessed as reduction in MSK1 phosphorylation at T581 up to 10 uM by Western blot analysis. Type of data set: cell-based.
Sequence of Mitogen-activated protein kinase 14 (Homo sapiens) (Q16539 whole entry): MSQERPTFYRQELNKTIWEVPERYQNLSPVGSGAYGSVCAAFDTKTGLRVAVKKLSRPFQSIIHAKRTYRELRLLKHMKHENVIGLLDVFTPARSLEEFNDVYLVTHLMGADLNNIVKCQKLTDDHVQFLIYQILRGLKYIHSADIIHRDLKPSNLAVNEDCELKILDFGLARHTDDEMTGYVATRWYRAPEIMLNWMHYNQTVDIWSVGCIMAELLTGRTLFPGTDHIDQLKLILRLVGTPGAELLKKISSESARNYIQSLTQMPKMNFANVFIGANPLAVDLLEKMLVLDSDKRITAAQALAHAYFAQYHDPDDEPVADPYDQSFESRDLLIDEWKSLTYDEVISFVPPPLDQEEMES
Data set [19] concerns the target T1, Bromodomain-containing protein 4.
For data set [20] the target is unchanged. Kind of data set: Binding affinity to BRD4 bromodomain 1 (unknown origin) expressed in Escherichia coli Bl21(DE3) by isothermal-titration calorimetry.
The target is the same in data set [21]. Kind of data set: Inhibition of BRD4 bromodomain 1 in human MM1S cells assessed as reduction in c-myc levels at 0.1 to 30 uM by Western blot analysis. Type of data set: cell-based. The method, boiled down:
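MM.1S cells in RPMI-1640/10% FBS were seeded at 10^6 per well and exposed for 6 h to 0.1–30 μM compound. Lysates were run on 12.5% SDS-PAGE and blotted for c-Myc, with GAPDH as loading control. Detection by HRP secondary and ECL on X-ray film.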

Data set [22] has as its system A549. Description: Cytotoxicity against human A549 cells assessed as reduction in cell viability at 0.5 to 50 uM after 8 hrs by Alamar blue assay. The data set is classed as cell-based. The following applies: a549, 8 h. An outline of the steps:
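A549-NF-κB-luc cells in DMEM/10% FBS with hygromycin were dosed with serially diluted compound at 0.5% final DMSO. TNF-α (15 ng/mL final) was added 30 min after dosing, and viability was read by Alamar Blue in parallel with the 8 h luciferase read. Three biological × three technical replicates.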

The target in data set [23] is Mitogen-activated protein kinase 14 (Homo sapiens) (UniProt Q16539). Description: Inhibition of p38alpha in human MM1S cells assessed as reduction in MSK1 phosphorylation at T581 at 0.1 to 30 uM by Western blot analysis. Type of data set: cell-based.
In data set [24] the target is T4, Bromodomain testis-specific protein. Description: Binding affinity to human BRDT bromodomain 1 (unknown origin) expressed in Escherichia coli Bl21(DE3) at 12.5 to 100 uM by protein-observed fluorine NMR method. The method, boiled down:
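5-Fluorotryptophan-labeled bromodomain expressed in E. coli Bl21(DE3)+pRARE in defined medium with 5-fluoroindole, induced with 1 mM IPTG at 20 °C, Ni-purified. 19F NMR with 40−50 μM protein in 50 mM TRIS, 100 mM NaCl, 5% D2O pH 7.4, 0.05% DMSO, across varying ligand concentrations. Referenced to trifluoroacetate; 0.7 s relaxation delay, 90° flip.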

Data set [25] has the same target. Description: Inhibition of human BRDT bromodomain 1 expressed in HEK293 cells at 10 uM relative to control. Type of data set: cell-based.
Data set [26] addresses SWI/SNF-related matrix-associated actin-dependent regulator of chromatin subfamily A member 2 (Homo sapiens) (UniProt P51531). Kind of data set: Inhibition of human SMARCA2 (1377 to 1486 residues) (unknown origin) expressed in bacterial expression system at 10 uM relative to control.
Data set [27] concerns the target Histone acetyltransferase KAT2B (Homo sapiens) (UniProt Q92831). Description: Inhibition of human PCAF (715 to 831 residues) expressed in bacterial expression system at 10 uM relative to control.
Data set [28] has as its target Histone acetyltransferase p300 (Homo sapiens) (UniProt Q09472). Kind of data set: Inhibition of human P300 (1040 to 1161 residues) expressed in bacterial expression system at 10 uM relative to control.
In data set [29] the target is SWI/SNF-related matrix-associated actin-dependent regulator of chromatin subfamily A member 4 (Homo sapiens) (UniProt P51532). Kind of data set: Inhibition of human SMARCA4 expressed in HEK293 cells at 10 uM relative to control. Type of data set: cell-based.
Sequence of SWI/SNF-related matrix-associated actin-dependent regulator of chromatin subfamily A member 4 (Homo sapiens) (P51532 whole entry): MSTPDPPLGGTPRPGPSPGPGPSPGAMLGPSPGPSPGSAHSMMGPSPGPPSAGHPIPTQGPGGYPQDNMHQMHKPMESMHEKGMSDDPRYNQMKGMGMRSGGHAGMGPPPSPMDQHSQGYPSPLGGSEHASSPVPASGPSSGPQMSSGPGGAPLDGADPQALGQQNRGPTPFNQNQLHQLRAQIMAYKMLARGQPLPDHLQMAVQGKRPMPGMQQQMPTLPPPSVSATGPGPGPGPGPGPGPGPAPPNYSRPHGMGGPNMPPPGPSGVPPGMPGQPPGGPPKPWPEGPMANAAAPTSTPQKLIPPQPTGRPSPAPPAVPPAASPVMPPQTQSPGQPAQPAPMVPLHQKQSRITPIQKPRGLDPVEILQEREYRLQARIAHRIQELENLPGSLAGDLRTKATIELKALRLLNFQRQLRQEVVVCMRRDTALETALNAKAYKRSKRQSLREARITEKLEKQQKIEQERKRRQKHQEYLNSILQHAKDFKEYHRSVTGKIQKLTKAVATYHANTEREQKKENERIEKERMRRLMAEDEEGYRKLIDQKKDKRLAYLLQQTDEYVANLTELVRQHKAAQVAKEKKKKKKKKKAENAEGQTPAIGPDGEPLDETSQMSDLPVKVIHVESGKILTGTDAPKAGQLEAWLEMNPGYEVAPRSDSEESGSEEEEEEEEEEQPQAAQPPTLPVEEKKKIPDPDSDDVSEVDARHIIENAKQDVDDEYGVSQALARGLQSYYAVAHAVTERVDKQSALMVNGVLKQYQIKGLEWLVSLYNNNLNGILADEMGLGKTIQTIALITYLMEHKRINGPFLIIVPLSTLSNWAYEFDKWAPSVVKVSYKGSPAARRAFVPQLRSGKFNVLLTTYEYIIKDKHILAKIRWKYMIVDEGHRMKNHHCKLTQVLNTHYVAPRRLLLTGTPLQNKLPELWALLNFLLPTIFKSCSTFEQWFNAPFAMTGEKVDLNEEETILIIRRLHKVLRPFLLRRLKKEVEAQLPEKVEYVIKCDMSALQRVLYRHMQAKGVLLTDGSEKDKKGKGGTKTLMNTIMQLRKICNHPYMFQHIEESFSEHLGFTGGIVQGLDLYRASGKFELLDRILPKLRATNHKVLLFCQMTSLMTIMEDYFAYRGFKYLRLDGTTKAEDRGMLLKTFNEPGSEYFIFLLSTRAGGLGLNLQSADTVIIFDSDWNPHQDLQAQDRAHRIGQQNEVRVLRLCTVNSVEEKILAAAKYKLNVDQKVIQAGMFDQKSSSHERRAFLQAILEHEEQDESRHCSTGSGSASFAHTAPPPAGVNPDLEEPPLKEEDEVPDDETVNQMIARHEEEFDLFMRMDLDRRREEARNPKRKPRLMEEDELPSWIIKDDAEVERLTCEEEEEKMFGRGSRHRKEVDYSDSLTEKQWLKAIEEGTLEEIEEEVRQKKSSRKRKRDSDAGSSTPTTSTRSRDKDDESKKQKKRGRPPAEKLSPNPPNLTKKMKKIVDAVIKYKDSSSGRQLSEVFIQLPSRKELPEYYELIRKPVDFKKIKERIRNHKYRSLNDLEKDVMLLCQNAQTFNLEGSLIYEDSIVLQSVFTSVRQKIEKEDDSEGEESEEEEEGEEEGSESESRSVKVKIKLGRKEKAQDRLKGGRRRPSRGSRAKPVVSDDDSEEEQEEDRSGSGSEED

T3 sequence (P25440 whole entry): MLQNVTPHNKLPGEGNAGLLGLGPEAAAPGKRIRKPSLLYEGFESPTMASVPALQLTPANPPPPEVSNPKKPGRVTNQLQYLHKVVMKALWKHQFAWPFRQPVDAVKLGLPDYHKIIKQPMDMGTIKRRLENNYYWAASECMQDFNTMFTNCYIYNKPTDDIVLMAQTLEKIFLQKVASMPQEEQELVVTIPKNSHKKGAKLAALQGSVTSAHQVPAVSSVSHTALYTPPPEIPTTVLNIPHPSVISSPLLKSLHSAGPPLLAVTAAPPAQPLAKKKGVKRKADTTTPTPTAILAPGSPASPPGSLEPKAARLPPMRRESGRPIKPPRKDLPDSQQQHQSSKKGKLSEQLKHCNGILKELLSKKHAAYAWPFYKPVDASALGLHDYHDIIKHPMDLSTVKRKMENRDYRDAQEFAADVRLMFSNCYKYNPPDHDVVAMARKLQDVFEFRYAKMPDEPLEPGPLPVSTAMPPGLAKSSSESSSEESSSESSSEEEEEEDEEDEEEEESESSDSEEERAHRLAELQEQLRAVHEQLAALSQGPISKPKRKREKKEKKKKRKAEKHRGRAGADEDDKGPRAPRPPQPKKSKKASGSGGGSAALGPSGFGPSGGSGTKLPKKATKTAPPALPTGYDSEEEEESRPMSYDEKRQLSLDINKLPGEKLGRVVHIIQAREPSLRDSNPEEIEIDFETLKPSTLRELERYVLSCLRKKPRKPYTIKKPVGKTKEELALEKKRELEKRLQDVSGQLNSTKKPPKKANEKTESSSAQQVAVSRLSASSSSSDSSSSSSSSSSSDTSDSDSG
Sequence of SWI/SNF-related matrix-associated actin-dependent regulator of chromatin subfamily A member 2 (Homo sapiens) (P51531 whole entry, the tested form may be a part): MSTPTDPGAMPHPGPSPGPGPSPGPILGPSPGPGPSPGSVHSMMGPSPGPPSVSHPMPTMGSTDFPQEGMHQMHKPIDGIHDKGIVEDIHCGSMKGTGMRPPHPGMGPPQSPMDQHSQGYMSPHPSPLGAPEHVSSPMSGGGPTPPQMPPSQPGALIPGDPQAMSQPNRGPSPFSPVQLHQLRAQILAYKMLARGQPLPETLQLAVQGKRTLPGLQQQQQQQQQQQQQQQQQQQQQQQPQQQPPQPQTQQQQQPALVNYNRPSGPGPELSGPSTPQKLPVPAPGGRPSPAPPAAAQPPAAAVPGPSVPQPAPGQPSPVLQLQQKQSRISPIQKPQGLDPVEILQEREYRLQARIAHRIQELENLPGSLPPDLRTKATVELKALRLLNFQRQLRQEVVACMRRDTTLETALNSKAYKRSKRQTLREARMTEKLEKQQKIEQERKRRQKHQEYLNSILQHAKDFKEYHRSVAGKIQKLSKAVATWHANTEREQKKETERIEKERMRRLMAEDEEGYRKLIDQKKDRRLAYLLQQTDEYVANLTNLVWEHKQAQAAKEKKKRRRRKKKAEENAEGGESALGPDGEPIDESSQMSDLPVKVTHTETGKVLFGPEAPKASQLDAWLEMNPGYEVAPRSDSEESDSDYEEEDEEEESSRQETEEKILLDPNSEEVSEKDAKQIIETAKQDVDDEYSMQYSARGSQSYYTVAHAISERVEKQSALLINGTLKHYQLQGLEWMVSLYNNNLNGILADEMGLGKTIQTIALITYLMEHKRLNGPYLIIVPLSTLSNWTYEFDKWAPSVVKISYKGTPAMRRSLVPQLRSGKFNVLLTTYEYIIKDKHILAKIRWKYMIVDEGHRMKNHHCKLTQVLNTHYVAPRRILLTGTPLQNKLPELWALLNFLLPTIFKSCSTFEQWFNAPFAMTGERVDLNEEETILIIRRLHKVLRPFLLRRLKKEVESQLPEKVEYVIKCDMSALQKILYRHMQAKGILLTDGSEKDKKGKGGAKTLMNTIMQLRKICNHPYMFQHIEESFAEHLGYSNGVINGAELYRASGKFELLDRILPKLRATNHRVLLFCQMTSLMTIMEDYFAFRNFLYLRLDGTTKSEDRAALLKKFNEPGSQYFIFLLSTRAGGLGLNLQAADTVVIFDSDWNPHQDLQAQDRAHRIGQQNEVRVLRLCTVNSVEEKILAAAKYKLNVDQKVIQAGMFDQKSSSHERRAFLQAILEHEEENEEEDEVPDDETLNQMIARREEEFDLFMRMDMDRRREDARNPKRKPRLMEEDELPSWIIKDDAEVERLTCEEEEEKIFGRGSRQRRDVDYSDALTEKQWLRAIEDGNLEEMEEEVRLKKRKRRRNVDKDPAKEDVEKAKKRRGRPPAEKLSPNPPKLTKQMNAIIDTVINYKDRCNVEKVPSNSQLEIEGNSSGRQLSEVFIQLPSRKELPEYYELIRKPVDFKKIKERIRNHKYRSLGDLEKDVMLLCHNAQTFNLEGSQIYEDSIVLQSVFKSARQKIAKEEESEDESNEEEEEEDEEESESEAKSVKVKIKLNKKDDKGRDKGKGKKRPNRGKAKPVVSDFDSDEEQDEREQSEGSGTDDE

For `NC(=O)c1ccc(N(C(N)=O)c2c(F)cccc2F)nc1-c1ccc(F)cc1F` [VX-702], in the data set on A549 [1], the Activity result was “Non-Toxic”. The inhibition result in data set [2] was “inactive”.
Turning to `CC(=O)NCCCCn1c2c(c3ccccc31)C(=O)NCC2`, the Kd in [3] and in data set [4] was above 75 µM each time.
Turning to `Fc1ccc(-c2ncn(C3CCNCC3)c2-c2ccnc(Oc3cc(F)cc(F)c3)n2)cc1`, the IC50 in [5] and in [6] was above 250 µM throughout.
For the molecule `Cc1cc(C)cc(Nc2nccc(-c3c(-c4ccc(F)cc4)nnn3C3CCNCC3)n2)c1`, the IC50 in data set [7] is 75 µM; in [8], 27 µM; in data set [9], 51 µM; in data set [10] it was 110 µM; in data set [11], 43 µM; in data set [12] it was 30 µM. For the same molecule, the IC50 in [13] worked out at 36 µM.
As for `COc1cc(OC)c2c(=O)[nH]c(-c3cc(C)c(OCCO)c(C)c3)nc2c1`, in [14], the inhibition result is “Active”. Further, the inhibition in data set [15] was 25%; in [16], 40%.
`Cc1cc(C)cc(Nc2nccc(-c3c(CO)nnn3C3CCNCC3)n2)c1`: the IC50 is 102 µM in data set [7]; 200 µM in data set [9]; 310 µM in data set [10]; above 250 µM in [11]; 260 µM in [12]; 110 µM in [13].
Take `C[S+]([O-])c1ccc(-c2nc(-c3ccncc3)c(-c3ccc(F)cc3)[nH]2)cc1` (configuration not stated) [SB-203580]: in the data set on A549 [1], the Activity result is listed as “Non-Toxic”.
`CC[C@@H]1C(=O)N(C)c2cnc(Nc3ccc(C(=O)NC4CCN(C)CC4)cc3OC)nc2N1C1CCCC1`: in data set [17], the inhibition entry is “Active”.
Regarding `Cc1cc(C)cc(Nc2nccc(-c3c(C)nnn3C3CCNCC3)n2)c1`, the IC50 in data set [7] worked out at 0.56 µM; in data set [8], 1.3 µM; in data set [9], 0.77 µM; in data set [10] it was 2.4 µM; in data set [11], 1.8 µM; in [12] it was 12 µM. This molecule displayed an IC50 in data set [13] of 1.6 µM.
As for `Cc1sc2c(c1C)C(c1ccc(Cl)cc1)=N[C@@H](CC(=O)OC(C)(C)C)c1nnc(C)n1-2`, the inhibition entry in data set [18] was “inactive”.
`C[S+]([O-])c1ccc(-c2nc(-c3ccc(F)cc3)c(-c3ccncc3)[nH]2)cc1` (configuration not stated): in data set [2], the inhibition entry was “inactive”.
On to `Cc1ccc(Nc2nccc(-c3c(-c4ccc(F)cc4)ncn3C3CCNCC3)n2)cc1C`, for which the IC50 in data set [19] is above 250 µM; in [5], 4.7 µM; in data set [6] it was above 250 µM. Moreover, the inhibition entry in data set [14] and in [17] was “inactive” throughout. Binding in [20] was characterised by a dissociation constant (Kd) of 1.8 µM. Besides, the inhibition entry in data set [21] and in [23] was “Active” throughout. Also, the Activity result with A549 [22] is listed as “Non-Toxic”.
On to `Cc1cc(C)cc(Nc2nccc(-c3c(-c4ccc(F)cc4)ncn3C3CCNCC3)n2)c1`, for which the IC50 in data set [5] is 3.5 µM; in [6] it was above 250 µM; in data set [9], 11.2 µM; in data set [10] it was above 100 µM; in data set [11] it was 29 µM; in data set [12], 67 µM. This molecule had an IC50 in [13] of 5.3 µM. For the same molecule, in data set [24], the outcome was Active. Also, in data set [17], the inhibition result was “inactive”. The inhibition was 50% in [25]; 40 to 50% in data set [26]; 40 to 50% in data set [27]; 40 to 50% in data set [28]; 40 to 50% in data set [29]. In addition, the Activity result in the data set on A549 [22] was “Non-Toxic”.
